Measured values from different studies.
Compare with care: the assays were run in different laboratories.
CA2: Carbonic anhydrase 2 (CA2, Homo sapiens, UniProt P00918)
MMP8: Neutrophil collagenase (MMP8, Homo sapiens, UniProt P22894)
PDE2A: cGMP-dependent 3',5'-cyclic phosphodiesterase (PDE2A, Homo sapiens, UniProt O00408)

Compound | target | test | setting | inhibition [%]
COCc1c(-c2cc3cc(C)cc(OC)c3s2)c2c(N)ncnn2c1CN1CCNC(=O)C1 | CA2 | enzyme activity, inhibitor | 10 µM | 44
CCN(CC)CCCC[C@H](NC(=O)[C@H](CC(C)C)NC(=O)[C@H](C)NC(=O)[C@H](Cc1ccccc1)NC(=O)c1ccc(C(C)(C)C)cc1)C(=O)N[C@@H](CO)C(=O)OC | Delta-type opioid receptor (OPRD1, Homo sapiens, UniProt P41143) | ligand displacement, radioligand | 10 µM | 29
CC(C)=CCC[C@]1(C)C=Cc2c(O)c3c(c(CC=C(C)C)c2O1)O[C@]12C(=C[C@@H]4C[C@H]1C(C)(C)O[C@@]2(C/C=C(/C)C(=O)O)C4=O)C3=O | N-lysine methyltransferase KMT5A (KMT5A, Homo sapiens, UniProt Q9NQR1) | cell-free assay | 10 µM | 18
COc1cc(Nc2ncc(F)c(Nc3ccc4c(n3)NC(=O)C(C)(C)O4)n2)cc(OC)c1OC | Receptor-interacting serine/threonine-protein kinase 4 (RIPK4, Homo sapiens, UniProt P57078) | binding | 10 µM | 96
CN(C)C(=O)COC(=O)Cc1ccc(OC(=O)c2ccc(NC(=N)N)cc2)cc1 | MMP8 | enzyme activity, inhibitor | 10 µM | 33
O=C(Nc1cccnn1)N1CCN([C@@H]2CCOc3cc(C(F)(F)F)ccc32)CC1 | PDE2A | enzyme activity, inhibitor | 20 µM | 3
COc1ccc(S(=O)(=O)N(CC(=O)NO)CC(C)C)cc1 | MMP8 | enzyme activity, inhibitor | 10 nM | 5
CN(CCN1CCC(OC(=O)Nc2ccccc2-c2ccccc2)CC1)C(=O)c1ccc(CN2CCC(C(N)=O)CC2)cc1 | PDE2A | enzyme activity, inhibitor | 1 µM | 1
O=C(O)Cc1ccccc1Nc1c(Cl)cccc1Cl | Histone acetyltransferase p300 (EP300, Homo sapiens, UniProt Q09472) | enzyme activity, inhibitor, mobility shift | 1.25 mM | > 50
Cn1cc(-c2cc(F)cc(N3CCn4c(cc5c4CCCC5)C3=O)c2CO)cc(Nc2ccc(N3CCN(C4COC4)CC3)cn2)c1=O | Serine/threonine-protein kinase WNK2 (WNK2, Homo sapiens, UniProt Q9Y3S1) | enzyme activity, inhibitor | 0.1 µM | -12
c1ccc(C(NCCNC(c2ccccc2)c2ccccc2)c2ccccc2)cc1 | CA2 | enzyme activity, inhibitor | 10 µM | -7
C#Cc1n[nH]c2c(-c3cn(C(C)c4ccccn4)c(=O)[nH]c3=O)cc(F)cc12 (stereo not drawn) | Misshapen-like kinase 1 (MINK1, Homo sapiens, UniProt Q8N4C8) | enzyme activity, inhibitor | 1 µM | -10.4
Cc1ncc(C)n2nc(/C=C/c3nc(N4CCCC4)cc(N4CCOCC4)n3)nc12 | 5-hydroxytryptamine receptor 1D (Htr1d, Rattus norvegicus, UniProt P28565) | ligand displacement | 10 µM | -1
Cn1cc(-c2cccc(N3CCc4c(sc5c4CC(C)(C)C5)C3=O)c2CO)cc(Nc2ccncn2)c1=O | G protein-coupled receptor kinase 3 (GRK3, Homo sapiens, UniProt P35626) | enzyme activity, inhibitor | 1 µM | 16
CCOC(=O)c1ccc(OC(=O)CCCCCNC(=N)N)cc1 | MMP8 | enzyme activity, inhibitor | 10 µM | 7
